Many of the other results were omitted from the sample, so hits are more common in it than they were.
UPR CHOP act: activators of apoptotic arm of unfolded protein response (CHOP). activation, % at 10 µM. CHO-CHOP luciferase reporter, UPR activation, luminescence; percent of tunicamycin response over DMSO baseline. 330,000 compounds, 0.34% hits;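 active = at 10 µM dose, activation of 40% or more, normalized to positive control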;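 note: 100% = tunicamycin at 10 µg/mL and 0% = DMSO alone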
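System: CHO-CHOP luciferase reporter cell line | Buffer or medium: F12 medium containing 10% fetal bovine serum | Doses: One dose, 10 µM in 0.5% DMSO | Times: 6 h compound exposure at 37 °C after overnight seeding | Signal: Luciferase luminescence | Read-out: % activation vs tunicamycin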
UPR XBP1 act: adaptive UPR (XBP1) activation; CHO-XBP1 luciferase reporter, IRE1-XBP1 UPR activation, luminescence; percent of tunicamycin response, DMSO as zero; 330,000 compounds, 0.33% hits; activation, % at 20 µM;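 active = versus positive control, 20 µM dose yields 30% or more activation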;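 note: 100% = tunicamycin at 10 µg/mL and 0% = DMSO only wells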
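Material: CHO cell line with stable XBP1 luciferase reporter; schedule: 16-18 h cell attachment at 37 °C, then 6 h compound exposure; signal: glow luminescence from Steady-Glo reagent; medium: serum-containing F12 medium, 10% FBS; benchmarks: tunicamycin 10 µg/mL and vehicle-only wells; read-out: percent activation relative to tunicamycin reference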
PvdQ acylase: blocks Pseudomonas aeruginosa PvdQ acylase activity | purified PvdQ acylase, fluorescence plate reader | inhibition, % at 10 µM | 340,000 compounds, 0.063% hits; in the data active = inhibition above about 30%, passing the limit was not always enough;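 note: 0% = vehicle neutral wells and 100% = reference inhibitor wells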
CHOP inh: CHOP inhibition in unfolded protein response; CHO-K1 CHOP-promoter luciferase, tunicamycin-induced, 15-18 h; inhibition, % at 10 µM; 220,000 compounds, 3.8% hits; AID 2732;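 active = compounds that reduced the stress-induced luciferase reporter signal by more than about 70% of percent inhibition, limit read from the data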;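 note: 0% = tunicamycin plus vehicle and 100% = wells without tunicamycin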
Numbers without * were called inactive; . = not tested or not shown.

SMILES | UPR CHOP act | UPR XBP1 act | PvdQ acylase | CHOP inh
CCOC(=O)[C@@H]1C(c2c(OC)cc(OC)cc2OC)=NO[C@@H]1C(=O)OCC | 2 | -1 | -12 | 24
COc1ccc(S(=O)(=O)N2CCOCC2)cc1NC(=O)CN1C(=O)NC2(CCCC2)C1=O | -2 | -2 | -11 | .
COc1cc(/C=C(/C(=O)c2cccs2)c2nc3ccccc3[nH]2)ccc1O | 3 | -3 | -10 | -49
COC(=O)c1cc2occc2n1Cc1ccc(Cl)cc1 | 3 | 1 | -2 | 87*
O=C(Nc1cccc(S(=O)(=O)N2CCCCC2)c1)Nc1ccc(Cl)cc1Cl | 2 | 9 | -10 | 88*
O=C(Nc1ccc(Cl)cc1)Nc1cccc(C(=O)O)c1 | -8 | -9 | -19 | 79*
Cc1nnc(C)n1/N=C/c1ccc(O)cc1 | 0 | -3 | -14 | 6
O=C1CC(N2CCN(C3CC(=O)N(CCc4ccccc4)C3=O)CC2)C(=O)N1CCc1ccccc1 (stereo not given) | -2 | -3 | -7 | 1
CCOC(=O)Cn1c(=O)cc(C)c2ccccc21 | -1 | 0 | -4 | 2
OC(CCN1CCCCC1)(c1ccccc1)C1CCCCC1 (stereo not given) | 1 | -4 | -11 | 9
CCC(=O)NC(=S)Nc1c(C)cc(Br)cc1C | 1 | -2 | -15 | 13
CC1CCCCC1NC(=O)C1CCN(S(=O)(=O)c2cccc3nonc23)CC1 (stereo not given) | 3 | -3 | -9 | .
COc1ccc(CCNC(=O)/C(C#N)=C/c2ccc(OCC(=O)NCC3CCCO3)cc2)cc1OC (stereo not given) | 0 | -3 | 35* | 11
O=C(NNC(=O)c1cccc(S(=O)(=O)N2CCc3ccccc32)c1)c1ccccc1 | . | . | 5 | 73*
O=C1/C(=C/c2cccnc2)Oc2cc(OS(=O)(=O)c3ccccc3)ccc21 | 0 | 0 | -1 | 30
CC(=O)Nc1cccc(NC(=O)CSc2ncc(-c3ccc(Cl)cc3)n2Cc2ccco2)c1 | 4 | 0 | -7 | 88*
CCc1ccc2c(c1)C(c1ccc([N+](=O)[O-])cc1)=NNC(c1ccc(F)cc1)=N2 | 5 | 4 | -28 | 86*
O=C(O)CCSSCCC(=O)O | 0 | 0 | -15 | .
Cn1c(=O)c(C(=O)Nc2ccccn2)c(O)c2ccccc21 | 4 | -2 | -8 | 72*
COc1ccc(/C=N/NC(=O)c2ccc(COc3ccccc3Cl)o2)c(OC)c1C | 12 | 7 | -3 | 87*
Cc1cc(C)cc(C(=O)O/N=C(\N)c2ccc(Br)cc2)c1 | 5 | 0 | -4 | 72*
CCc1nc(SCc2ccccc2C#N)n[nH]1 | 1 | -1 | -12 | .
COc1ccc(OC)c(/C=N\NC(=O)c2ccc(-c3ccccc3)cc2)c1 | 1 | -2 | -1 | .
CCOC(=O)c1sc(NC(=O)CCCCCN2C(=O)c3cccc4cccc(c34)C2=O)nc1C | . | . | -13 | 72*
Cc1ccc(C(=O)Nc2cccc(C(O)c3ccccc3)c2)cc1 (stereo not given) | 1 | -1 | -18 | .
SMILES | UPR CHOP act | UPR XBP1 act | PvdQ acylase | CHOP inh
O=C(O)c1cc(S(=O)(=O)NC23CC4CC(CC(C4)C2)C3)ccc1Cl | -1 | -4 | -9 | .
O=S(=O)(NCc1ccc2c(c1)OCO2)c1cccc(F)c1 | 0 | 0 | -11 | .
Cc1cccc(COCC(CC(C)C)N2CCN(C(=O)c3ccc(C(C)(C)C)cc3)CCC2=O)c1 (stereo not given) | 2 | 2 | -8 | 71*
COCCN=c1scc(-c2ccco2)n1/N=C/c1ccc(O)c(O)c1O | 23 | 6 | -8 | -80
Nc1nc(SCC(=O)NCCc2ccccc2)[nH]c(=O)c1-c1ccccc1 | 0 | -3 | . | 3
CCC(C)c1ccc(NC(=S)NCCn2cc(Br)cn2)cc1 (stereo not given) | 0 | -3 | -8 | 72*
O=[N+]([O-])c1cc([N+](=O)[O-])c2cccnc2c1Oc1ccccc1O | . | . | -8 | 86*
Cc1cccn2c(=O)c3cc(C(=O)NC4CCS(=O)(=O)C4)sc3nc12 (stereo not given) | 2 | -2 | -3 | -15
N#C/C(C(N)=O)=c1/ccc2c(c1)N1C3=C(CCCC3)CC3CCCCC31N=2 (stereo not given) | 1 | 4 | 7 | 82*
Cc1cc(Br)ccc1SCC(=O)OC/C(O)=C(\C#N)c1nc2ccccc2[nH]1 | 1 | 0 | -13 | 101*
CCn1c(O)c(C=NCc2cccs2)c(=O)n(CC)c1=S | -1 | -2 | -1 | 73*
O=C(Nc1ccc(Cl)cc1Cl)NC1CCN(S(=O)(=O)c2ccc(F)cc2)CC1 | -1 | 4 | 8 | 81*
COc1ccc(C=C(c2nc3ccccc3s2)c2nc3ccccc3s2)cc1O | 3 | 0 | -2 | 0
N#CC1=C(N)SC(N)=C(C#N)C1c1ccnc2ccccc12 | -1 | 0 | 9 | -4
COc1ccc(CS(=O)(=O)/C(Cl)=C(/Cl)C(=O)Nc2ccc(OC)nc2)cc1 | 6 | -9 | -5 | .
Cc1nn(-c2ccccc2)c2sc(C(=O)NC3CC3)cc12 | 3 | 10 | 0 | -1
COc1ccc(/C=N/NC(=O)Cc2csc(Nc3cccc(C(F)(F)F)c3)n2)c(OC)c1 | -1 | -9 | -11 | 95*
COc1ccc(-c2cc(C(=O)N3CC4(C)CC3CC(C)(C)C4)no2)cc1OC (stereo not given) | 0 | -1 | -17 | 73*
O=C1c2ccccc2C(=O)N1Cc1ccccn1 | -2 | -3 | -16 | -1
Cc1cccc(NC(=O)Nc2nnc(N3CCCCC3C)s2)c1C (stereo not given) | 5 | 5 | -1 | 80*
CC1Sc2ccc(S(=O)(=O)CCC(=O)N3CCN(c4ccccc4F)CC3)cc2NC1=O (stereo not given) | 0 | -4 | -8 | .
C[C@]12c3[nH]c4ccc(Cl)cc4c3CCN1C(=O)[C@@H](CC(=O)NCCN1CCOCC1)C[C@@H]2C(=O)N1CCCCC1 | 0 | 0 | -20 | .
COc1ccc(/C=N/Nc2ccc(C(=O)O)cc2)c(OC)c1OC | 5 | -1 | 5 | .
COC(=O)c1ccc(NC(=O)Nc2ccc(F)c(Cl)c2)cc1 | 4 | 0 | 6 | 86*
Cc1c(Cl)cccc1NC(=S)N=Nc1c(O)n(CN2CCOCC2)c2ccccc12 | 14 | 7 | 0 | 87*
O=C(NCCSCc1ccco1)Nc1cc(Cl)cc(Cl)c1 | 3 | -1 | 8 | 70*
Cc1cc(/C=C2/C(=O)NN(c3ccccc3)C2=O)c(C)n1-c1ccc(O)cc1 | 3 | -3 | -3 | 21
CCOCCC(=O)Nc1nnc(CCc2ccccc2)s1 | 2 | -6 | 1 | .
O=P(OC1CCCCC1)(OC1CCCCC1)C(O)c1ccc(Cl)cc1Cl (stereo not given) | -1 | 4 | -5 | 92*
O=C(Nc1cc(-c2ccccc2)[nH]n1)c1ccccc1F | 11 | 4 | . | -12

Assay outcomes (PubChem)
